STAT3 act – increases IL-6 driven STAT3 reporter signal; 190,000 tested, 0.91% active; U3A cells, IL-6 STAT3-luciferase reporter, luminescence; 100% = signal with IL-6 EC80 alone; activation (% of control), % at 5.6 µM; AID 871;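 active means activation above the screen-wide mean of compound activation plus 3 SD, cut at about 130% in these data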
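Material: human STAT1-deficient U3A cells with stable STAT3-luciferase reporter / Probe or stimulus: IL-6 stimulus at 33 ng/mL final / Schedule: 1 h compound pre-exposure, 6 h IL-6 stimulation, 37 °C / Technique: luminescence / Read-out basis: percent of IL-6-only median luminescence / Control set: IL-6-only high control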
STAT1 inh – inhibitors of IFN-gamma induced STAT1 signaling; NIH 3T3 STAT1-luciferase reporter, luminescence; inhibition, % at 5.5 µM; 200,000 tested, 0.35% active;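 active means inhibition above a set limit, the mean inhibition across all tested compounds plus 3 SD, cut at about 34% in these data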
HSV replic up – increases HSV replication in cells | HSV replication augmentation in cells, fold increase | maximum fold increase | 220,000 tested, 0.005% active | AID 1956; in the data active means maximum fold increase above about 1.5; inconclusive means no clear call, values can overlap the other calls; tested in PC3 cells
STAT1 activator – STAT1 signaling activation; 200,000 tested, 2.6% active; activation (% of control), % at 5.5 µM; NIH 3T3 STAT1-luciferase reporter, IFN-gamma, luminescence; 100% = IFN-gamma alone, no compound;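 active means activation above the screen-wide mean activation plus 3 SD, cut at about 130% in these data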
KCC2 mod – modulates chloride dependent transport by human KCC2 | Q9H2X9 | KCC2 cells, thallium flux FluoZin-2 fluorescence | B-score of Tl+ flux slope (higher = more flux/activation; lower = inhibition) at 10 µM | 190,000 tested, 2.2% active | AID 1456;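 active means thallium flux slope and its plate-corrected score both differing from the plate sample mean at a set confidence after two filtering rounds, in either direction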;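 further: slope of fluorescence scaled to starting intensity during 10 to 20 s after thallium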
Target sequence (Q9H2X9 whole entry, looked up): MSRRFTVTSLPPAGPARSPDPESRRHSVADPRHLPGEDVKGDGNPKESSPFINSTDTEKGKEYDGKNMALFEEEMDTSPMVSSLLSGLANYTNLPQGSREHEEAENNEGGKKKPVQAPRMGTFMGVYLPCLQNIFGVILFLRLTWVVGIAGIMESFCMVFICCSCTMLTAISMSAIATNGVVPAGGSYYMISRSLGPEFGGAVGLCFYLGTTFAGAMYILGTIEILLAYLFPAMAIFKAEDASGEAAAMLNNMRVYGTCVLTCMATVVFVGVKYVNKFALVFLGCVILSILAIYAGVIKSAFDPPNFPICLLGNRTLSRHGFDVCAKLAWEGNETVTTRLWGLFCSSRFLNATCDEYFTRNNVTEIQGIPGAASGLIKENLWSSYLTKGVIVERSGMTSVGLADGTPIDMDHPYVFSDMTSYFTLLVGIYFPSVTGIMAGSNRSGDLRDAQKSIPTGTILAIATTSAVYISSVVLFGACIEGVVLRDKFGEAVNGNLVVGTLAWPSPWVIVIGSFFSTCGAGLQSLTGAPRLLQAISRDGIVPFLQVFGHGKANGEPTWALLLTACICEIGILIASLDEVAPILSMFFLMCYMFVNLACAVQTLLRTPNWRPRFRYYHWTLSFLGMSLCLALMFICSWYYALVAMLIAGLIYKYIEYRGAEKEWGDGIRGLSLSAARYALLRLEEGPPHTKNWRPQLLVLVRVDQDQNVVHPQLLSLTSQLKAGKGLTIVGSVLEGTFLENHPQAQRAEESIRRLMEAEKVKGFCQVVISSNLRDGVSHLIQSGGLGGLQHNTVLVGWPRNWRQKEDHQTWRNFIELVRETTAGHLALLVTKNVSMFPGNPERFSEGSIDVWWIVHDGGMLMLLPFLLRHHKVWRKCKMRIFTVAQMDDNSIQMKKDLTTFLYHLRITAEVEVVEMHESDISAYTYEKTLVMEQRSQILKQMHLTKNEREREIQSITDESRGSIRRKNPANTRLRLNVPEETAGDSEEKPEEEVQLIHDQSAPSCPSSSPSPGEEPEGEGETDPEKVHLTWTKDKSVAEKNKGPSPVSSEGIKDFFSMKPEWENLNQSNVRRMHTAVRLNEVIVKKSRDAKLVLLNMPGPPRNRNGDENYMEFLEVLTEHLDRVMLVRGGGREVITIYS
STAT3 inh-1 – reduces IL-6 driven STAT3 reporter signal. AID 862. inhibition, % at 5.5 µM. U3A cells, IL-6 STAT3-luciferase reporter, luminescence; host cell line lacks STAT1. 190,000 tested, 0.89% active;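 active means inhibition above the mean inhibition across all screened compounds plus 3 SD, cut at about 44% in these data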
STAT3 inh-2 – confirmation of STAT3 signaling inhibitors; shares compounds with STAT3 inh-1; U3A cells, IL-6 STAT3 luciferase reporter, luminescence; cell line lacks STAT1; inhibition, % at 5.7 µM; 1,200 tested, 45% active; AID 1265;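 active means inhibition above the hit cutoff computed for the primary STAT3 screen, cut at about 44% in these data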
NFkB inh STAT3ct – inhibits NF-kappaB, counter-screen to STAT3 inhibitors; shares compounds with STAT3 inh-1; HEK293T NF-kB luciferase reporter, TNF-alpha induced; inhibition, % at 5.7 µM; 1,200 tested, 36% active; AID 1308;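 active means inhibition above the mean of solvent-only control wells plus 3 SD, cutoff set per campaign, cut at about 13% in these data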
STAT1 inh STAT3c – counter-screen for STAT3 inhibitors: STAT1 inhibition; shares compounds with STAT3 inh-1; NIH 3T3 STAT1-luciferase reporter, IFN-gamma induced, luminescence; inhibition, % at 5.7 µM; 1,200 tested, 27% active;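 active means inhibition above the mean plus 3 SD of solvent-only control wells, limit set per screening run, cut at about 16% in these data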
KCC2 sec1 – confirmation of human KCC2 transport modulators; shares compounds with KCC2 mod; normalised thallium flux (F/F0 slope) at 10 µM; 3,700 tested, 15% active; HEK293-KCC2, thallium flux, FluoZin2 fluorescence; active compounds read high;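 active means thallium flux slope above the same plate's solvent-only control mean plus 3 SD; inconclusive means the two replicate wells disagree; inactive means no significant difference from solvent-only control wells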
KCC2 bumet counter – thallium flux persisting under bumetanide in KCC2 cells, counter-screen secondary assay; shares compounds with KCC2 mod; normalized thallium flux at 10 µM; HEK293-KCC2 + bumetanide/ouabain, thallium flux FluoZin2; active compounds read high; 3,700 tested, 49% active; AID 1714;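 active means thallium entry rate above the same plate's blocked-transporter control wells by more than 3 SD; inconclusive means the two repeat wells disagree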;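 further: raw slope of fluorescence over initial fluorescence between 10 and 20 s after thallium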
KCC2 sec2 – KCC2 (human) modulation, second secondary assay | normalized thallium flux at 10 µM | 3,700 tested, 23% active | HEK293-KCC2, thallium flux FluoZin2 fluorescence; actives lie on both sides; F/F0 rise rate, 10–20 s post-thallium | shares compounds with KCC2 mod | AID 1715;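 active means thallium flux slope more than 3 SD above or below the plate's solvent-only control mean, mostly below; inconclusive means the two repeat wells disagreed; inactive means no significant shift from solvent-only controls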
HEK293 Tl flux – counter-screen for KCC2 modulators: effect in parental HEK293 cells; shares compounds with KCC2 mod; thallium flux FluoZin2, ouabain; baseline-ratio fluorescence slope, 10–20 s after thallium; thallium flux rate (normalised fluorescence) at 10 µM; 3,700 tested, 46% active; AID 1716;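 active means thallium flux rate significantly above the same plate's solvent-only control wells, beyond their mean plus 3 SD; inconclusive means the two replicate wells gave conflicting results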
KCC2 retest ouab – modulates human KCC2 on retest with ouabain | AID 1717 | 3,700 tested, 48% active | HEK293-KCC2, thallium flux FluoZin2 fluorescence; bidirectional: low = inhibitor, high = activator | raw Tl+ flux slope (below DMSO = inhibition, above = activation) at 10 µM | shares compounds with KCC2 mod;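 active means thallium flux slope beyond 3 SD from same-plate DMSO control mean in most replicates, usually higher, sometimes lower; inconclusive means repeat tests gave conflicting results; inactive means no significant difference from controls in most replicates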;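 further: slope of initial-normalized fluorescence between seconds 10 and 20 after thallium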
HEK293 Tl flux2 – counter-screen for KCC2 modulators: effect in parental HEK293 cells. shares compounds with KCC2 mod. thallium flux FluoZin-2 fluorescence slope. thallium flux slope at 10 µM. 3,700 tested, 33% active. AID 1718;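 active means thallium flux slope above the same plate's solvent-control mean plus 3 SD in both duplicate wells; inconclusive means duplicate wells that disagreed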;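 further: run without ouabain in cells lacking the KCC2 cotransporter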
Numbers stand for hits; - = inactive; ? = inconclusive; . = no result given. In the library only some 5.5% were active in any assay of this set; here they are far more common.

SMILES	STAT3 act	STAT1 inh	HSV replic up	STAT1 activator	KCC2 mod	STAT3 inh-1	STAT3 inh-2	NFkB inh STAT3ct	STAT1 inh STAT3c	KCC2 sec1	KCC2 bumet counter	KCC2 sec2	HEK293 Tl flux	KCC2 retest ouab	HEK293 Tl flux2
O=C(C1CCN(S(=O)(=O)c2cccc3cccnc23)CC1)N1CCN(c2ccc(Cl)cc2)CC1	-	-	-	-	-3.73	47.0	-	14.3	24.2	-	?	-	-	-	-
Cc1cccc(C(=O)NC(=S)N2CCN(C(=S)NC(=O)c3cccc(C)c3)CC2)c1	-	-	-	-	-	-	.	.	.	.	.	.	.	.	.
Cn1c(CSc2ncccn2)nnc1SCC(=O)N1CCCc2ccccc21	-	-	.	-	-	-	.	.	.	.	.	.	.	.	.
O=C(c1cc(COc2c(F)cccc2F)on1)N1CCC(c2ccncc2)CC1	-	-	-	-	.	52.9	59.0	18.3	19.5	?	0.00845	?	-	0.0188	-
Cc1cc(C(=O)CSc2nc(N)cc(=O)[nH]2)c(C)n1CCc1ccc(F)cc1	-	-	-	-	-4.18	46.0	-	-	-	-	-	-	-	-	-
Nc1ccc(C(=O)Nc2nc3ccccc3s2)cc1	-	-	-	-	-3.62	51.1	-	-	-	-	-	-	-	-	-
O=C(Nc1nc2c(F)cc(F)cc2s1)c1ccccn1	-	-	-	-	23.2	66.0	-	-	-	0.0201	0.105	-	0.0391	0.076	0.015
CN(CC(=O)Nc1ccc(F)c(F)c1F)C(=O)/C=C/c1ccc(Cl)cc1	-	-	-	-	-	-	.	.	.	.	.	.	.	.	.
COc1cc(NC(=O)C/C(C)=N/NC(=O)Cc2ccccc2)c(OC)cc1Cl	-	-	-	-	-	-	.	.	.	.	.	.	.	.	.
Cc1ccc(CN2CCSCC2)c(C)c1	-	-	-	-	-	-	.	.	.	.	.	.	.	.	.
Cc1ccc(-c2nn(-c3ccccc3)cc2/C=N/NC(=O)c2ccc(Br)o2)cc1	-	-	-	-	3.16	45.8	-	-	-	-	0.00663	-	0.0101	-	0.0136
CCCCn1c(-c2nn(C)cc2Cl)n[nH]c1=S	-	-	-	-	-	-	.	.	.	.	.	.	.	.	.
COC(=O)CSc1ncnc2c1cnn2Cc1ccccc1	-	-	-	-	-	-	.	.	.	.	.	.	.	.	.

Screening data from PubChem.
